{"source": "ChEMBL document CHEMBL5653631", "about": "“A Potent and Selective ULK1 Inhibitor Suppresses Autophagy and Sensitizes Cancer Cells to Nutrient Stress” (iScience, 2018)", "key": {"[1]": {"biological_target": "STE20-like serine/threonine-protein kinase (Homo sapiens) (UniProt Q9H2G2)", "sequence (Q9H2G2 whole entry, looked up)": "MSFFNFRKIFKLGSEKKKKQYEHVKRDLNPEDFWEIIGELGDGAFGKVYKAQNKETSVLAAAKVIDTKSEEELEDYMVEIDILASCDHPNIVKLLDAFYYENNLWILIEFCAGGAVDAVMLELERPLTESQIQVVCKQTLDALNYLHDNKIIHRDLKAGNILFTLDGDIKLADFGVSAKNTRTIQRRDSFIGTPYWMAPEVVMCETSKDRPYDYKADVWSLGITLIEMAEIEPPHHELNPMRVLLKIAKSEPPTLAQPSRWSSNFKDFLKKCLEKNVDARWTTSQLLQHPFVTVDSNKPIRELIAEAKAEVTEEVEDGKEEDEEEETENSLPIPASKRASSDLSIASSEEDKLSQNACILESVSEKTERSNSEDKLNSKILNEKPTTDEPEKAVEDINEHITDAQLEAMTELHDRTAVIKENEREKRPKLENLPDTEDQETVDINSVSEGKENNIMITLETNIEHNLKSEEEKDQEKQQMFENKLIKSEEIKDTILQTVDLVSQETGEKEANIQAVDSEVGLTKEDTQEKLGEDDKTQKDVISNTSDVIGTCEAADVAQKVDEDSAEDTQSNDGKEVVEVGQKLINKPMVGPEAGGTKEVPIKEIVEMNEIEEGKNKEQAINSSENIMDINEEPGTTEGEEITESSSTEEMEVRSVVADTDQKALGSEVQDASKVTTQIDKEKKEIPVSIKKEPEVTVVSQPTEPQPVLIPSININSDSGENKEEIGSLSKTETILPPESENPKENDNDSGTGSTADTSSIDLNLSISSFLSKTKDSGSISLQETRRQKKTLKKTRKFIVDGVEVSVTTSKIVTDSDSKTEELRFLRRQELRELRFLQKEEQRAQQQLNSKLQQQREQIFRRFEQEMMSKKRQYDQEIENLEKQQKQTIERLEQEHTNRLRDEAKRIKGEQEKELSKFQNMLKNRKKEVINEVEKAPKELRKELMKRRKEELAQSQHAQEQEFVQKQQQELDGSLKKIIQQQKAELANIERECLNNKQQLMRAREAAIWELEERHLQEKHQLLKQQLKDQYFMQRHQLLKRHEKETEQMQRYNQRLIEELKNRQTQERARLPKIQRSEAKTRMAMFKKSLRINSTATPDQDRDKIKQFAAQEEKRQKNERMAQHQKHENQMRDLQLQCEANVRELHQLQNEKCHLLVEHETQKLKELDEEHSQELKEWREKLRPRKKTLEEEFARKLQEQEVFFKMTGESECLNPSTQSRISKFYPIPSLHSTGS", "assay": "Inhibition of human recombinant SLK at 500 nM related to control ULK1"}, "[2]": {"biological_target": "Interferon-induced, double-stranded RNA-activated protein kinase (Homo sapiens) (UniProt P19525)", "sequence (P19525 whole entry)": "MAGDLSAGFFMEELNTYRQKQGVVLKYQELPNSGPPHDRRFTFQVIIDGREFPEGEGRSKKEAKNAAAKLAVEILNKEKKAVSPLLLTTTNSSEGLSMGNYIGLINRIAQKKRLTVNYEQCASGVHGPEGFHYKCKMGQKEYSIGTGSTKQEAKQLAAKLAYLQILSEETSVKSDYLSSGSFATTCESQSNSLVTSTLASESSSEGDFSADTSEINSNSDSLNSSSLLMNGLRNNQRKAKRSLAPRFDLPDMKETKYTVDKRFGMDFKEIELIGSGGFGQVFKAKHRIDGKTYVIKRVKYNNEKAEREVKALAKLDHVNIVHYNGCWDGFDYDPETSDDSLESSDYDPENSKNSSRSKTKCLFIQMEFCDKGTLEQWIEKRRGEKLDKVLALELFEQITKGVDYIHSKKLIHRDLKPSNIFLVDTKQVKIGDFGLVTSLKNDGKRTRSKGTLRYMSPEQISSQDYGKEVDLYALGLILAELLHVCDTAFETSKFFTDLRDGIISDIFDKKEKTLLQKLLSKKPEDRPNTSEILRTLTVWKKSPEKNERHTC", "assay": "Inhibition of human recombinant PKR at 500 nM in presence of ATP by radiometric assay relative to control"}, "[3]": {"biological_target": "T1, Serine/threonine-protein kinase BRSK2 (Homo sapiens) (UniProt Q8IWQ3)", "T1 sequence (whole entry)": "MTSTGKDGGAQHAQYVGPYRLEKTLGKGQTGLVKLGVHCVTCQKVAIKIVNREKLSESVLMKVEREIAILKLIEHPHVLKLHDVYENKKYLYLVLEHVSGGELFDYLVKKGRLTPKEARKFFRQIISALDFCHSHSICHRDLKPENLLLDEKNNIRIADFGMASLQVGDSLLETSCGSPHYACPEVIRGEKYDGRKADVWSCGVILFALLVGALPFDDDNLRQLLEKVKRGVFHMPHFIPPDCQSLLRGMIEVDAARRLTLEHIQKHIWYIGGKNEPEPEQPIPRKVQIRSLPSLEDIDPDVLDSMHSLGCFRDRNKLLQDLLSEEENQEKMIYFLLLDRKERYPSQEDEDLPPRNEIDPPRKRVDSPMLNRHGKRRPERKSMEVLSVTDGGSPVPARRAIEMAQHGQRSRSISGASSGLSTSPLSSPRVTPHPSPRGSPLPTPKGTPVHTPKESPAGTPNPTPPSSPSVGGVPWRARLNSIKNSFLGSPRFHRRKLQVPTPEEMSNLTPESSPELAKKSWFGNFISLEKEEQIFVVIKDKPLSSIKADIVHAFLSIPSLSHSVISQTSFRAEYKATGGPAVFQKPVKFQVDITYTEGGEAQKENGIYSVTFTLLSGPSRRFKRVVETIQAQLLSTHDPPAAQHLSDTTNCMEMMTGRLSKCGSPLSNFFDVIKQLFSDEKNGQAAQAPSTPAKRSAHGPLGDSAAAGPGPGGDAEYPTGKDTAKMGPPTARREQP", "assay": "Inhibition of human recombinant BRSK2 at 500 nM in presence of ATP by radiometric assay relative to control", "method_in_brief": "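Recombinant human kinase panel (327 kinases) run as radiometric activity assays, each kinase in duplicate at one compound concentration. Activity remaining expressed relative to vehicle control; percent inhibition taken as 100% minus % activity remaining.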"}, "[4]": {"biological_target": "Ephrin type-A receptor 5 (Homo sapiens) (UniProt P54756)", "sequence (P54756 whole entry)": "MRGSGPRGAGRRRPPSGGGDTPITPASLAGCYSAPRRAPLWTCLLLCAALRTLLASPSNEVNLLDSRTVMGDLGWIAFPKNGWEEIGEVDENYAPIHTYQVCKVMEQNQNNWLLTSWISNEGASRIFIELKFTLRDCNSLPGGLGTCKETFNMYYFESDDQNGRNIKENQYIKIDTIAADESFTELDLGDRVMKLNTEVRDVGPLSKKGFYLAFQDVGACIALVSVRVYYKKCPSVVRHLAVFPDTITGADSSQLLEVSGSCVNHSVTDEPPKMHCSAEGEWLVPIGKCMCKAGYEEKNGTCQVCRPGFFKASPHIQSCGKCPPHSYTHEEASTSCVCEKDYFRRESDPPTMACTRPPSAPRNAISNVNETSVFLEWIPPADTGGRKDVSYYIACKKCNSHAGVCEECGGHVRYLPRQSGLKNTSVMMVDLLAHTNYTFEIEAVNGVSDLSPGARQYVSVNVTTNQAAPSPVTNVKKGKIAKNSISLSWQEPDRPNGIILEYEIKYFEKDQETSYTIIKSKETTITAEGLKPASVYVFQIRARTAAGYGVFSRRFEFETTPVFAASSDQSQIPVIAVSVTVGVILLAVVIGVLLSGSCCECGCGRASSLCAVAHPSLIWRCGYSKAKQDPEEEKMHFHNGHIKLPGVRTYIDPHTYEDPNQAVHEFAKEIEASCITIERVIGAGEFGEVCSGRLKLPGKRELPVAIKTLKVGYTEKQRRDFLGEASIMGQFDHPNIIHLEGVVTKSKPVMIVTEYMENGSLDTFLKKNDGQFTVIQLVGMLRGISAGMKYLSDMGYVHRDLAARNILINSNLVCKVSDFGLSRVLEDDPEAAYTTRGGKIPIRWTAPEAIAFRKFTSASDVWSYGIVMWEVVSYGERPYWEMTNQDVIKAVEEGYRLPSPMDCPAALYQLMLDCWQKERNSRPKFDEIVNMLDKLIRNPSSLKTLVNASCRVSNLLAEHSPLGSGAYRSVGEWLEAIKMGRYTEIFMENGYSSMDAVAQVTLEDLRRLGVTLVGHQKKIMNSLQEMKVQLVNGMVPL", "assay": "Inhibition of human recombinant EphA5 at 500 nM in presence of ATP by radiometric assay relative to control"}, "[5]": {"biological_target": "T2, Mitogen-activated protein kinase kinase kinase 7 (Homo sapiens) (UniProt O43318)", "T2 sequence (whole entry)": "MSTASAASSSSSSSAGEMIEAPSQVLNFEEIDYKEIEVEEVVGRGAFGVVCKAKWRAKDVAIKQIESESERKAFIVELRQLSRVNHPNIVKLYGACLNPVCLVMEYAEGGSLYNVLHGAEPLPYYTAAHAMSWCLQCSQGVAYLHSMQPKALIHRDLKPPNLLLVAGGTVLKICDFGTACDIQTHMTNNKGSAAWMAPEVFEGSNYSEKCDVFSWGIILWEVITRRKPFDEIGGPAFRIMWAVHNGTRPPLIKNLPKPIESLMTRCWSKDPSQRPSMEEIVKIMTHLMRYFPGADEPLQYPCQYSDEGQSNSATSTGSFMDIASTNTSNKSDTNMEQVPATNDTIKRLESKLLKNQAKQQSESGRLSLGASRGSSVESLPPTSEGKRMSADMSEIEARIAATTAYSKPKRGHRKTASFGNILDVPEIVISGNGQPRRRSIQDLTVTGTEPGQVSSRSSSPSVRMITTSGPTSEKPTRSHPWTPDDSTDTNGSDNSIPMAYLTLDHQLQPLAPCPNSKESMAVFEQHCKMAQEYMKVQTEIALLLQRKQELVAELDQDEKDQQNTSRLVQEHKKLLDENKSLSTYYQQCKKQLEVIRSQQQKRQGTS", "assay": "Inhibition of human recombinant TAK1 at 15 nM in presence of ATP by radiometric assay relative to control"}, "[6]": {"biological_target": "Dual specificity protein kinase CLK4 (Homo sapiens) (UniProt Q9HAZ1)", "sequence (Q9HAZ1 whole entry, looked up)": "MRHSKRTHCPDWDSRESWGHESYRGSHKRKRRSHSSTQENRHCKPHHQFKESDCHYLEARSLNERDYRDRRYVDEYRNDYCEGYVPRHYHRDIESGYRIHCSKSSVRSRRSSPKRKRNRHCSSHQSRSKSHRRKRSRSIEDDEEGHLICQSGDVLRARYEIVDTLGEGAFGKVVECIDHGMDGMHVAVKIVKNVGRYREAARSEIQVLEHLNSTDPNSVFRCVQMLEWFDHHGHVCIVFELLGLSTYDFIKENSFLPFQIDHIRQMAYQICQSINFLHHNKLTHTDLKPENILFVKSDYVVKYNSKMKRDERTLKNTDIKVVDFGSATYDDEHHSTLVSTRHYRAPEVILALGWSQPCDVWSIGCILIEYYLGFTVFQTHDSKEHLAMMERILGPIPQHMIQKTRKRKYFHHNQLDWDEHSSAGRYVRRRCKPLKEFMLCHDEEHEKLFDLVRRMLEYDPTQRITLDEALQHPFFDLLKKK", "assay": "Inhibition of human recombinant CLK4 at 15 nM related to control ULK1"}, "[7]": {"biological_target": "Cyclin-dependent kinase-like 1 (Homo sapiens) (UniProt Q00532)", "sequence (Q00532 whole entry)": "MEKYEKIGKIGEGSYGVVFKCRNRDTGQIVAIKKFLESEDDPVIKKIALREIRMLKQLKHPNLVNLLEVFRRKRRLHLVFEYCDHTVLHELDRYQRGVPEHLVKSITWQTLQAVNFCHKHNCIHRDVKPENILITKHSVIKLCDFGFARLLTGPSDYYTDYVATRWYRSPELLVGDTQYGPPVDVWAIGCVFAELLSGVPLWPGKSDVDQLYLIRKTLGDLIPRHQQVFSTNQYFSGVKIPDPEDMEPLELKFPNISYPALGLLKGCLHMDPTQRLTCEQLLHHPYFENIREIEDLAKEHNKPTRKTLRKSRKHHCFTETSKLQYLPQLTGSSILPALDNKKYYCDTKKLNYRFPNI", "assay": "Inhibition of human recombinant CDKL1 at 15 nM related to control ULK1"}, "[8]": {"biological_target": "T3, Serine/threonine-protein kinase Nek9 (Homo sapiens) (UniProt Q8TD19)", "T3 sequence (whole entry)": "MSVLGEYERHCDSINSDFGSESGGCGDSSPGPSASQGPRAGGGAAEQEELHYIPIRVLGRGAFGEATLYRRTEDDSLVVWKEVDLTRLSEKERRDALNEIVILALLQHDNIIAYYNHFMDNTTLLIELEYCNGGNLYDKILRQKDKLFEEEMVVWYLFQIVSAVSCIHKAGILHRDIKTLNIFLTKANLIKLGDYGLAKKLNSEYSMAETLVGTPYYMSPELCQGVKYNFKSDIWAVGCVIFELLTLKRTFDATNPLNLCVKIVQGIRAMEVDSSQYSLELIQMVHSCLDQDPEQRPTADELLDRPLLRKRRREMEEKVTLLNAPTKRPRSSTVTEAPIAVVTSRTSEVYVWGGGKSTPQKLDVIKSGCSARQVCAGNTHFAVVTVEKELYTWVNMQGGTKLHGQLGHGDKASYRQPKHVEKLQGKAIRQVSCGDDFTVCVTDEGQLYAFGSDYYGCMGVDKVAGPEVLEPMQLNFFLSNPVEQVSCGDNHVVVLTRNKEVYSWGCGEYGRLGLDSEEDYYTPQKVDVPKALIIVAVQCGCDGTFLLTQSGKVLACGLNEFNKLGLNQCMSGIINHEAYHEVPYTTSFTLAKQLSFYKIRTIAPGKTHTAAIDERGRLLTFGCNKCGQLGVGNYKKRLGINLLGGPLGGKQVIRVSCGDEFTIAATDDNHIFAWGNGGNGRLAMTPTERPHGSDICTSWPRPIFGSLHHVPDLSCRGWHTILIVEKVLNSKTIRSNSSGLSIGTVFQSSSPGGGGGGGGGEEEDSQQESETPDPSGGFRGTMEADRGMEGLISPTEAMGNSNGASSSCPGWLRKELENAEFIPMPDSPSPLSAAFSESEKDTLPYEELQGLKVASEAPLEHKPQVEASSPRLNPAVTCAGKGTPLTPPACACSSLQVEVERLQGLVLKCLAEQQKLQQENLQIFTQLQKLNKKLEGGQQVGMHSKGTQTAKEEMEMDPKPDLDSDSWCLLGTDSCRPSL", "assay": "Inhibition of human recombinant NEK9 at 40 nM in presence of ATP by radiometric assay relative to control"}}, "data": [{"smiles": "CNC(=O)c1ccccc1Oc1nc(Nc2cc(OC)c(OC)c(OC)c2)ncc1Br", "values": [{"measurement": "fold change (FC)", "setting": "[1]", "result": 0.2}, {"measurement": "inhibition", "setting": "[2]", "result": 4, "unit": "%"}, {"measurement": "inhibition", "setting": "[3]", "result": 3, "unit": "%"}, {"measurement": "inhibition", "setting": "[4]", "result": 19, "unit": "%"}]}, {"smiles": "CC(C)[C@H](NC(=O)c1cc(-c2cnn3cc(-c4ccc(OCCN5CCCCC5)cc4)cnc23)cs1)C(F)(F)F", "values": [{"measurement": "inhibition", "setting": "[5]", "result": 1, "unit": "%"}, {"measurement": "fold change (FC)", "setting": "[6]", "result": 0.94}, {"measurement": "fold change (FC)", "setting": "[7]", "result": 0.27}]}, {"smiles": "O=C(N[C@@H](C1CC1)C(F)(F)F)c1cc(-c2cnn3cc(-c4ccc(F)cc4)cnc23)cs1", "values": [{"measurement": "inhibition", "setting": "[8]", "result": 5, "unit": "%"}]}]}
